Experiment [1] concerns the target T1, Transient receptor potential cation channel subfamily V member 1 (Homo sapiens, UniProt Q8NER1). In words: Antagonist activity at human TRPV1 expressed in CHOK1 cells assessed as inhibition of pH-induced activity by FLIPR assay. It counts as cell-based, CHO-K1. Conditions: for inhibition: CHO-K1.
Experiment [2] has as its target T1, Transient receptor potential cation channel subfamily V member 1. The experiment is described as follows: Antagonist activity at human TRPV1 expressed in CHOK1 cells assessed as inhibition of capsaicin-induced activity by FLIPR assay. It counts as cell-based, CHO-K1.
The subject of the next experiment is Mus musculus. The experiment is described as follows: Inhibition of capsaicin-induced hypothermia in NMRI mouse at 0.3 mg/kg, po administered 15 mins prior challenge measured at 30 mins post-challenge. More on the design: dose 0.3 mg/kg. Type of experiment: functional, organism-based.
In experiment [3] the target is T1, Transient receptor potential cation channel subfamily V member 1. The experiment is described as follows: Antagonist activity at human TRPV1 expressed in CHOK1 cells assessed as inhibition of N-arachidonoyl dopamine-induced activity after 5 mins by FLIPR assay.
Experiment [4] relates to Rattus norvegicus. In words: Analgesic activity in CCI-induced Sprague-Dawley rat neuropathic pain model assessed as reduction in paw withdrawal at 10 mg/kg, po measured 45 mins post compound administration relative to control. It counts as functional. Summed up: (§1)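 Chronic constriction injury (Bennett model) of neuropathic pain in rats, read out as cold allodynia. Compound given orally and compared with vehicle. Effect expressed as % maximal possible effect (MPE), with n = 10 per group, mean ± SEM, and p < 0.05 versus vehicle. ED50 taken from the dose–response.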

The test system of experiment [5] is Rattus norvegicus. In words: Analgesic activity in CCI-induced Sprague-Dawley rat neuropathic pain model assessed as reduction in paw withdrawal measured 45 mins after po administration. Type of experiment: functional. Summed up: as §1
In experiment [6] the target is T1, Transient receptor potential cation channel subfamily V member 1. In words: Antagonist activity at human TRPV1 expressed in CHOK1 cells assessed as inhibition of 45 degC heat-induced activity after 5 mins by FLIPR assay. It counts as cell-based, CHO-K1.

This note sets out measurements from ChEMBL document CHEMBL2439987, “TRPV1 antagonist with high analgesic efficacy: 2-Thio pyridine C-region analogues of 2-(3-fluoro-4-methylsulfonylaminophenyl)propanamides” (Bioorg Med Chem, 2013).

Active and inactive are the calls of the source. The rule behind the calls is not given here. Bounds are passed on as bounds.

T1 sequence (Q8NER1 whole entry): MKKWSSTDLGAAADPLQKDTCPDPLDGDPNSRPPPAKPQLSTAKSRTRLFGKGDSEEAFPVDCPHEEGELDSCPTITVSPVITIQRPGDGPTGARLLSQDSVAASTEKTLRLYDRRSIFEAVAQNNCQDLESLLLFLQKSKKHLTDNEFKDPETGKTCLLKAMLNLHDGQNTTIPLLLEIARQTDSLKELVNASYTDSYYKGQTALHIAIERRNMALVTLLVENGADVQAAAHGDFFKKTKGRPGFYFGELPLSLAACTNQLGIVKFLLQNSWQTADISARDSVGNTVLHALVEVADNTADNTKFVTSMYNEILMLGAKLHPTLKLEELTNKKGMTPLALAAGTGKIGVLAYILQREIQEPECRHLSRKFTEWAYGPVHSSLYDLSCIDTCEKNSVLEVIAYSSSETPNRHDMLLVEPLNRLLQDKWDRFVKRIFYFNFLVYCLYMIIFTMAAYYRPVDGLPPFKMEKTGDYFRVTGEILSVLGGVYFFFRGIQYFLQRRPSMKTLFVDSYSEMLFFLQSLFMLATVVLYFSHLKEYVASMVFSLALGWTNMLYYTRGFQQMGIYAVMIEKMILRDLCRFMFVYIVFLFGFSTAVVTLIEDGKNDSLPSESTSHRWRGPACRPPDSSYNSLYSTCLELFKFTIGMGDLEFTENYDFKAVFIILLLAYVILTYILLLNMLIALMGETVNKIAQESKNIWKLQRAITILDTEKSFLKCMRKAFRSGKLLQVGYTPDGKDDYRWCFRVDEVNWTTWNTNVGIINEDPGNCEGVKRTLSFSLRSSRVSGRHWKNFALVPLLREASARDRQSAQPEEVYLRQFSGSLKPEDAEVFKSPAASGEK

Usually IC50 stands for the point on the concentration scale where inhibition reaches its midpoint. Broadly, the Ki is a measure of affinity in units of concentration, obtained from inhibition or displacement. Turning to `CC(C(=O)NCc1ccc(C(F)(F)F)nc1SCCCN1CCCC1)c1ccc(NS(C)(=O)=O)c(F)c1` (centres undefined), the IC50 in experiment [1] worked out at 312 nM. In addition, the Ki in experiment [2] (read-out: Ki) is 3.3 nM.

As for `CC(C(=O)NCc1ccc(C(F)(F)F)nc1SCc1ccc(Cl)cc1)c1ccc(NS(C)(=O)=O)c(F)c1` (centres undefined), in experiment [1], the half-inhibitory concentration (IC50) stood at 674 nM. In experiment [2] (read-out: Ki), the Ki was 8.7 nM.

On to `CC(C(=O)NCc1ccc(C(F)(F)F)nc1SC1CCCCC1)c1ccc(NS(C)(=O)=O)c(F)c1` (centres undefined), for which the inhibition entry in experiment [1] is “inactive”.

For `CC(C(=O)NCc1ccc(C(F)(F)F)nc1SCc1ccco1)c1ccc(NS(C)(=O)=O)c(F)c1` (centres undefined), the inhibition result in experiment [1] was “inactive”. Besides, the Ki in experiment [2] (read-out: Ki) came out at 14.6 nM.

As to `CCCCCSc1nc(C(F)(F)F)ccc1CNC(=O)C(C)c1ccc(NS(C)(=O)=O)c(F)c1` (centres undefined), the IC50 in experiment [1] amounted to 95.6 nM. Also, the Ki in experiment [2] (read-out: Ki) amounted to 2.5 nM.

Turning to `COc1ccc(CSc2nc(C(F)(F)F)ccc2CNC(=O)C(C)c2ccc(NS(C)(=O)=O)c(F)c2)cc1` (centres undefined), the IC50 in experiment [1] was 279 nM. The Ki in experiment [2] (read-out: Ki) stood at 2.3 nM.

Consider `C[C@H](C(=O)NCc1ccc(C(C)(C)C)cc1)c1ccc(NS(C)(=O)=O)c(F)c1`, for which the IC50 in experiment [1] is 1280 nM. Besides, the Ki in experiment [2] (read-out: Ki) was 28 nM.

In the case of `CCC1CCC(Sc2nc(C(F)(F)F)ccc2CNC(=O)C(C)c2ccc(NS(C)(=O)=O)c(F)c2)CC1` (centres undefined), the inhibition entry in experiment [1] is “inactive”. The Ki in experiment [2] (read-out: Ki) came out at 1 nM.

For `COC(=O)CCSc1nc(C(F)(F)F)ccc1CNC(=O)C(C)c1ccc(NS(C)(=O)=O)c(F)c1` (centres undefined), the concentration for half-maximal inhibition (IC50) in experiment [1] was 1100 nM. For the same compound, the Ki in experiment [2] (read-out: Ki) stood at 48.2 nM.

For the compound `CC1CCN(CCCSc2nc(C(F)(F)F)ccc2CNC(=O)C(C)c2ccc(NS(C)(=O)=O)c(F)c2)CC1` (centres undefined), the IC50 in experiment [1] was determined as 217 nM. Besides, the Ki in experiment [2] (read-out: Ki) is 2.9 nM.

As to `C[C@@H](C(=O)NCc1ccc(C(F)(F)F)nc1SC1CCCCC1)c1ccc(NS(C)(=O)=O)c(F)c1`, in experiment [1], the inhibition entry is “inactive”. In experiment [2] (read-out: Ki), the Ki came to 43.5 nM.

Take `CC(C(=O)NCc1ccc(C(F)(F)F)nc1[S+]([O-])C1CCCCC1)c1ccc(NS(C)(=O)=O)c(F)c1` (centres undefined): in experiment [1], the inhibition entry is “inactive”. The inhibition constant Ki entry in experiment [2] (cho-k1) was “Not Active”.

In the case of `CCCCCCSc1nc(C(F)(F)F)ccc1CNC(=O)C(C)c1ccc(NS(C)(=O)=O)c(F)c1` (centres undefined), in experiment [1], the IC50 stood at 719 nM. The Ki in experiment [2] (read-out: Ki) came to 5.6 nM.

Regarding `CC(C(=O)NCc1ccc(C(F)(F)F)nc1SCC(F)(F)F)c1ccc(NS(C)(=O)=O)c(F)c1` (centres undefined), the inhibition result in experiment [1] was “inactive”. Also, the Ki in experiment [2] (read-out: Ki) worked out at 4.3 nM.

Consider `CC(C(=O)NCc1ccc(C(F)(F)F)nc1S(=O)(=O)C1CCCCC1)c1ccc(NS(C)(=O)=O)c(F)c1` (centres undefined), for which, in experiment [1], the inhibition result is “inactive”. Also, in experiment [2] (cho-k1), the Ki result is reported as “Not Active”.

`CC(C(=O)NCc1ccc(C(F)(F)F)nc1SC1CCCC1)c1ccc(NS(C)(=O)=O)c(F)c1` (centres undefined): the inhibition result in experiment [1] was “inactive”. For the same compound, the Ki in experiment [2] (read-out: Ki) worked out at 1.2 nM.

As to `CC(C(=O)NCc1ccc(C(F)(F)F)nc1SCCCBr)c1ccc(NS(C)(=O)=O)c(F)c1` (centres undefined), the IC50 in experiment [1] is 68 nM. For the same compound, in experiment [2] (read-out: Ki), the Ki was 7 nM.

As to `CC(C(=O)NCc1ccc(C(F)(F)F)nc1SCCC(=O)N1CCCC1)c1ccc(NS(C)(=O)=O)c(F)c1` (centres undefined), the inhibition result in experiment [1] was “inactive”. Further, in experiment [2] (read-out: Ki), the Ki is 85 nM.

Consider `CC(C(=O)NCc1ccc(C(F)(F)F)nc1SCCc1ccccc1)c1ccc(NS(C)(=O)=O)c(F)c1` (centres undefined), for which, in experiment [1], the IC50 stood at 111 nM. The Ki in experiment [2] (read-out: Ki) came to 1.9 nM.

For `CC(C(=O)NCc1ccc(C(F)(F)F)nc1SCCCN1CCCCC1)c1ccc(NS(C)(=O)=O)c(F)c1` (centres undefined), in experiment [1], the IC50 was 250 nM. Moreover, in experiment [2] (read-out: Ki), the inhibition constant (Ki) came to 3 nM.

In general, ED50 refers to the midpoint of the dose-response relation. In the case of `C[C@H](C(=O)NCc1ccc(C(F)(F)F)nc1SC1CCCCC1)c1ccc(NS(C)(=O)=O)c(F)c1`, in the experiment on Mus musculus, the inhibition result is “Active”. Besides, the figures for the IC50 in experiment [1] and in experiment [6] were over 1000 nM and 22.3 nM, respectively. Further, the Ki in experiment [3] was 0.05 nM; in experiment [2] (read-out: Ki), 0.4 nM. Moreover, the “%max” value in the experiment on Rattus norvegicus [4] was 75%. Besides, the Activity entry with Rattus norvegicus [5] is “Dose-dependent effect”. Moreover, the ED50 in the experiment on Rattus norvegicus [5] (0.75 h) was 0.19 mg/kg.

As to `CC(C)CCSc1nc(C(F)(F)F)ccc1CNC(=O)C(C)c1ccc(NS(C)(=O)=O)c(F)c1` (centres undefined), in experiment [1], the IC50 came out at 82 nM. Besides, the Ki in experiment [2] (read-out: Ki) was found to be 0.7 nM.

In the case of `Cc1ccc(CSc2nc(C(F)(F)F)ccc2CNC(=O)C(C)c2ccc(NS(C)(=O)=O)c(F)c2)cc1` (centres undefined), the IC50 in experiment [1] is 764 nM. For the same compound, the Ki in experiment [2] (read-out: Ki) was 3.2 nM.

As for `CC(C(=O)NCc1ccc(C(F)(F)F)nc1SCc1cccc(C(F)(F)F)c1)c1ccc(NS(C)(=O)=O)c(F)c1` (centres undefined), the half-inhibitory concentration (IC50) in experiment [1] stood at 71 nM. The Ki in experiment [2] (read-out: Ki) is 3.9 nM.

In the case of `CC(C(=O)NCc1ccc(C(F)(F)F)nc1SCc1ccccc1Cl)c1ccc(NS(C)(=O)=O)c(F)c1` (centres undefined), the concentration for half-maximal inhibition (IC50) in experiment [1] worked out at 620 nM. In addition, in experiment [2] (read-out: Ki), the Ki came out at 4.9 nM.

With `CC(C(=O)NCc1ccc(C(F)(F)F)nc1SCCCO)c1ccc(NS(C)(=O)=O)c(F)c1` (centres undefined), the inhibitory constant (Ki) entry in experiment [2] (cho-k1) was “Not Active”.

With `CC(C(=O)NCc1ccc(C(F)(F)F)nc1SCCOc1ccccc1)c1ccc(NS(C)(=O)=O)c(F)c1` (centres undefined), the IC50 in experiment [1] worked out at 118 nM. In addition, the Ki in experiment [2] (read-out: Ki) is 2.3 nM.

Regarding `CC(C(=O)NCc1ccc(C(F)(F)F)nc1SCc1cccs1)c1ccc(NS(C)(=O)=O)c(F)c1` (centres undefined), the inhibition result in experiment [1] was “inactive”. For the same compound, in experiment [2] (read-out: Ki), the Ki is 15 nM.

For the compound `CC(C(=O)NCc1ccc(C(F)(F)F)nc1SCCC(=O)O)c1ccc(NS(C)(=O)=O)c(F)c1` (centres undefined), the inhibition result in experiment [1] is “inactive”. Also, the Ki entry in experiment [2] (cho-k1) was “Not Active”.

As for `CC1CCC(Sc2nc(C(F)(F)F)ccc2CNC(=O)C(C)c2ccc(NS(C)(=O)=O)c(F)c2)CC1` (centres undefined), the IC50 in experiment [1] came to 180 nM. Besides, the Ki in experiment [2] (read-out: Ki) stood at 0.5 nM.

For the compound `CC(C(=O)NCc1ccc(C(F)(F)F)nc1SCCCN1CCOCC1)c1ccc(NS(C)(=O)=O)c(F)c1` (centres undefined), the inhibition entry in experiment [1] is “inactive”. In experiment [2] (cho-k1), the inhibition constant Ki result is “Not Active”.

Turning to `CC(C(=O)NCc1ccc(C(F)(F)F)nc1SCC1CCCCC1)c1ccc(NS(C)(=O)=O)c(F)c1` (centres undefined), the IC50 in experiment [1] was determined as 254 nM. Further, the Ki in experiment [2] (read-out: Ki) turned out to be 2.3 nM.

As for `CC(C(=O)NCc1ccc(C(F)(F)F)nc1SC1CCC(C(C)(C)C)CC1)c1ccc(NS(C)(=O)=O)c(F)c1` (centres undefined), the IC50 in experiment [1] amounted to 89.6 nM. In experiment [2] (read-out: Ki), the Ki was 2.6 nM.

As for `CC(C(=O)NCc1ccc(C(F)(F)F)nc1SC1CCCCC1C)c1ccc(NS(C)(=O)=O)c(F)c1` (centres undefined), the inhibition entry in experiment [1] was “inactive”. The Ki in experiment [2] (read-out: Ki) turned out to be 1.9 nM.

`CC(C(=O)NCc1ccc(C(F)(F)F)nc1SCCCN(C)C)c1ccc(NS(C)(=O)=O)c(F)c1` (centres undefined): in experiment [1], the IC50 stood at 1500 nM. Further, the Ki in experiment [2] (read-out: Ki) was 27.4 nM.
